According to ChEMBL document CHEMBL4017538, “Vitamin D Analogues with a p-Hydroxyphenyl Group at the C25 Position: Crystal Structure of Vitamin D Receptor Ligand-Binding Domain Complexed with the Ligand Explains the Mechanism Underlying Full Antagonistic Action” (J Med Chem, 2017):
Calls of active or inactive are those of the source. No cut-off for these calls is given here.

How the values were obtained:
[1] = biological target: T1, Vitamin D3 receptor (Homo sapiens) (UniProt P11473); experiment: Antagonist activity at human vitamin D receptor expressed in African green monkey COS7 cells assessed as inhibition of 1,25D3-induced transactivation after 16 hrs by dual luciferase reporter gene assay; assay type: cell-based
T1 sequence (whole entry): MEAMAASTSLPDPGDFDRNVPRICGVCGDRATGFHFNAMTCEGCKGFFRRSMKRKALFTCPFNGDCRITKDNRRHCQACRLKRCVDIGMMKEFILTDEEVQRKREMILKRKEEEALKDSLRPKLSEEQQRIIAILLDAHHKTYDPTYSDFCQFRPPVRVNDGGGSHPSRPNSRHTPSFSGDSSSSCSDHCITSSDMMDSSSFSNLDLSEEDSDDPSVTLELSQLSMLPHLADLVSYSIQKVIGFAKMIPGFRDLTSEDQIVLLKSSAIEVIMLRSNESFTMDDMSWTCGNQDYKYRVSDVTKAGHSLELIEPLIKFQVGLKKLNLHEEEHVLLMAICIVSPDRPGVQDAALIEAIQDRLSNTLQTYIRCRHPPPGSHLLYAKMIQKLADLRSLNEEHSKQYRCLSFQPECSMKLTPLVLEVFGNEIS
Summary of the method: (§1)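 Cells were co-transfected with full-length human VDR expression plasmid (pCMX-hVDR), a luciferase reporter carrying three copies of mouse osteopontin VDRE (SPPx3-TK-Luc), and a sea pansy luciferase internal control (pRL-CMV), then read by dual luciferase assay. Activity is scaled so that 10−8 M 1,25D3 equals 1 in Cos7 and 10−9 M 1,25D3 equals 1 in HEK293. Inhibition was tested in the presence of 1,25D3.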

[2] = biological target: T1, Vitamin D3 receptor (Homo sapiens); experiment: Partial agonist activity at human vitamin D receptor expressed in HEK293 cells after 16 hrs by dual luciferase reporter gene assay; assay type: cell-based; summary of the method: as §1
[3] = biological target: T1, Vitamin D3 receptor (Homo sapiens); experiment: Ratio of 1,25-(OH)2D3 IC50 to test compound IC50 for displacement of [3H]-1,25-(OH)2D3 from N-terminal GST-tagged human recombinant vitamin D receptor ligand binding domain expressed in Escherichia coli BL21 (DE3) pLys S after 16 hrs
[4] = biological target: T2, Vitamin D3 receptor (Homo sapiens, UniProt P11473); experiment: Displacement of [3H]-1,25-(OH)2D3 from N-terminal GST-tagged human recombinant vitamin D receptor ligand binding domain expressed in Escherichia coli BL21 (DE3) pLys S after 16 hrs
T2 sequence (P11473 whole entry): T1 sequence (whole entry)

[5] = biological target: T1, Vitamin D3 receptor (Homo sapiens); experiment: Agonist activity at human vitamin D receptor expressed in African green monkey COS7 cells after 16 hrs by dual luciferase reporter gene assay; assay type: cell-based; summary of the method: as §1
[6] = biological target: T2, Vitamin D3 receptor
[7] = biological target: T1, Vitamin D3 receptor (Homo sapiens); experiment: Antagonist activity at VP16-fused human vitamin D receptor in HEK293 cells assessed as inhibition of ligand-induced GAL4-fused SRC1 coactivator recruitment by dual luciferase assay; assay type: cell-based
[8] = biological target: T1, Vitamin D3 receptor (Homo sapiens); experiment: Antagonist activity at VP16-fused human vitamin D receptor in HEK293 cells assessed as inhibition of ligand-induced GAL4-fused RXRalpha recruitment by dual luciferase assay; assay type: cell-based

Compound	antagonist activity (qualitative) [1]	Activity [2]	relative affinity (IC50 ref/IC50 test) [3]	IC50 [4] [µM]	Activity [5]	IC50 [6] [µM]	inhibition [7]	inhibition [8]
C=C1[C@H](O)CC(=C/C=C2\CCC[C@]3(C)[C@@H]([C@H](C)[C@@H](CCCC)CCC(O)c4ccc(O)cc4)CC[C@@H]23)C[C@H]1O (stereo partly specified)	Dose-dependent effect	Active	0.0094	0.017	inactive			
C=C1[C@H](O)CC(=C/C=C2\CCC[C@]3(C)[C@@H]([C@H](C)CCCC(O)(c4ccc(O)cc4)c4ccc(O)cc4)CC[C@@H]23)C[C@H]1O			0.00096	0.52	inactive	0.8	Active	Active
C=C1[C@H](O)CC(=C/C=C2\CCC[C@]3(C)[C@@H]([C@H](C)CCCC(O)c4ccc(O)cc4)CC[C@@H]23)C[C@H]1O (stereo partly specified)	Active	Active	0.0044	0.036				
C=C1[C@H](O)CC(=C/C=C2\CCC[C@]3(C)[C@@H]([C@H](C)[C@@H](CCCC)CCC(=O)c4ccc(O)cc4)CC[C@@H]23)C[C@H]1O			0.028	0.02	inactive		Active	inactive
C=C1[C@H](O)CC(=C/C=C2\CCC[C@]3(C)[C@@H]([C@H](C)CCCC(OC)c4ccc(O)cc4)CC[C@@H]23)C[C@H]1O (stereo partly specified)			0.0049	0.102				
C=C1[C@H](O)CC(=C/C=C2\CCC[C@]3(C)[C@@H]([C@H](C)[C@@H](CCCC)CCC(O)(c4ccc(O)cc4)c4ccc(O)cc4)CC[C@@H]23)C[C@H]1O			0.0042	0.13	inactive	0.4	Active	inactive
C=C1[C@H](O)CC(=C/C=C2\CCC[C@]3(C)[C@@H]([C@H](C)CCCC(=O)c4ccc(O)cc4)CC[C@@H]23)C[C@H]1O	Active	Active	0.006	0.084				
C=C1[C@H](O)CC(=C/C=C2\CCC[C@]3(C)[C@@H]([C@H](C)[C@@H](CCCC)CCC(OC)c4ccc(O)cc4)CC[C@@H]23)C[C@H]1O (stereo partly specified)	Active	Active	0.031	0.023				
